# Compound activity from PubChem BioAssay.
# EBI2 block = blocks human EBI2 receptor beta-arrestin signaling; P32249; EBI2 beta-arrestin recruitment, luminescence, 7a,25-OHC stimulated; inhibition, % at 5 µM; 0.81% of 360,000 active; in the data active = inhibition above about 38%;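 also: enzyme fragment complementation signal reports receptor beta-arrestin coupling in cells; 0% = agonist plus DMSO wells and 100% = wells without agonist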
# CXCR6 block = CXCR6 (human) receptor inhibition | O00574 | CHO-K1 PathHunter CXCR6 beta-arrestin, luminescence | inhibition, % at 20 µM | 0.36% of 360,000 active | AID 602244; in the data active = inhibition above about 34%, passing the limit was not always enough;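 also: antagonist mode with CXCL16 agonist at 10 nM final; 0% = 10 nM CXCL16 with DMSO and 100% = unstimulated wells without agonist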
# CCR6 antag = antagonists of human CCR6 receptor; P51684; CHO-K1 CCR6 PathHunter beta-arrestin, luminescence, CCL20-stimulated; inhibition, % at 20 µM; 0.49% of 340,000 active;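 active = compounds whose inhibition of the agonist-driven luminescence signal at 20 µM reaches about 50%, limit read from the data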;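 also: cells stimulated with CCL20 at 14 nM final; plate controls were DMSO with CCL20 for no effect and DMSO without agonist for full effect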
# Target sequence (P51684 whole entry, looked up): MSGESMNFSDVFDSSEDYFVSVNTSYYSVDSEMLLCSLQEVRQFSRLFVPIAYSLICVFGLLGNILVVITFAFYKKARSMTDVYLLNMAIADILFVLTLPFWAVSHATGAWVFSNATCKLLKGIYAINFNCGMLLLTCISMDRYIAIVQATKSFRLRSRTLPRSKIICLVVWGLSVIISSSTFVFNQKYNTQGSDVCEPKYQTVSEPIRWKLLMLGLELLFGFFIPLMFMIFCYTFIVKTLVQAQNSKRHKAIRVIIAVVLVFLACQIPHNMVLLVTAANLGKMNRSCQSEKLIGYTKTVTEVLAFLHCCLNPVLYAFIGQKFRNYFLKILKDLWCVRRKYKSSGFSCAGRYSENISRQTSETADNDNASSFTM
# APJ antagonist = antagonists of human APJ apelin receptor | P35414 | CHO-K1 APJ beta-arrestin complementation, luminescence | inhibition, % at 20 µM | 0.32% of 330,000 active | AID 2521;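 active = inhibition above about 40% at 20 µM, limit read from the data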;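 also: cells challenged with 10 nM apelin-13 agonist together with compound; plate controls were apelin-13 plus DMSO wells for no effect and DMSO wells lacking apelin-13 for full effect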
# APJ ag = activates the human apelin receptor APJ | AID 2520 | CHO-K1 APJ PathHunter beta-arrestin, luminescence; 0% DMSO wells, 100% apelin | activation, % at 20 µM | 0.11% of 330,000 active;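 active = activation more than six SD over the plate average, tested at 20 µM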;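 also: 0% = DMSO alone and 100% = apelin-13 at 10 nM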
#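 Assay system – PathHunter CHO-K1 APJ (AGTRL-1) beta-arrestin reporter cells · Compound – one dose, 20 µM compound, 1% DMSO · Timing – compound 90 min 25 °C, reagent 1 h · Measured by – luminescence from split beta-galactosidase complementation, Galacton Star/Emerald II substrate · Measure – beta-arrestin recruitment to APJ as agonist activity, luminescent signal · Benchmarks – DMSO vs Apelin-13 10 nM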
# EBI2 conf = EBI2 (human) antagonism, single concentration confirmation. shares compounds with EBI2 block. EBI2 beta-arrestin luminescence, 7a,25-OHC antagonism. inhibition, % at 5 µM. 29% of 2,400 active. AID 651997;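 active = inhibition of at least 50%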
# EBI2 agonist = EBI2 agonism counter-screen; shares compounds with EBI2 block; EBI2-expressing cells, agonist mode, luminescence, 60 min; 0% vehicle, 100% 7α,25-dihydroxycholesterol control; activation, % at 5 µM; 2,400 tested, under 10 active; AID 652000;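 active = activation of at least 50%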
# bGal cs = inhibits E. coli beta-galactosidase, counter-screen for EBI2 antagonists; shares compounds with EBI2 block; purified beta-galactosidase, luminescent Galacton Star, 15 min; inhibition, % at 5 µM; 1% of 2,400 active; AID 652176;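 active = replicate-average signal at least 3 plate SD below neutral wells, shown as high inhibition, flagging enzyme-inhibiting false positives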;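 also: 0% = DMSO wells with enzyme and 100% = wells lacking enzyme; higher means stronger loss of beta-gal luminescence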
# An asterisk follows results filed as active; nt = no result given. A selection: hits, their analogues and other compounds. The true share with any hit is near 1.5%.
SMILES,EBI2 block,CXCR6 block,CCR6 antag,APJ antagonist,APJ ag,EBI2 conf,EBI2 agonist,bGal cs
Cc1ccc(NC(=O)c2ccc(S(=O)(=O)N3CCC(C)CC3)cc2)cc1,53*,-3,6,9,-1,12,2,4
Cc1ccc(NC(=O)c2cc(C(C)(C)C)nn2Cc2ccccc2)cc1,8,-1,-12,6,5,nt,nt,nt
COc1ccc(-c2cnc(N)nc2-c2ccc(OC)cc2O)cc1,81*,-6,2,-9,0,44,0,-9
Cc1cc(OCC(=O)N(C)C2CCCCC2)ccc1Cl,74*,8,19,-2,-3,35,1,-12
C[C@@H]1CCCCO[C@@H](CN(C)C(=O)c2ccncc2)[C@@H](C)CN([C@H](C)CO)C(=O)c2cc(NC(=O)Cc3ccccc3)ccc2O1,9,-4,nt,nt,nt,nt,nt,nt
O=C(COc1ccccc1)Nc1ccccc1N1CCCCC1,45*,2,20,-4,-6,24,-2,-9
CCC(=NCCc1c(C)[nH]c2ccc(OC(F)(F)F)cc12)C1=C(O)CC(c2ccccc2)CC1=O (stereo not drawn),39,16,14,-29,-1,nt,nt,nt
CC(C)CC(=O)N1CCN(C(=O)c2ccc(-c3ccccc3)cc2)CC1,74*,-18,-5,16,0,25,0,7
COc1ccc2nc(C)cc(SCC(=O)N/N=C/c3cccc4ccccc34)c2c1,46*,-9,10,15,-3,22,1,7
Cc1cc(C)c(S(=O)(=O)N2CCN(C(=O)CCn3nc(C)c(C)c3C)CC2)c(C)c1,47*,0,9,-7,0,40,0,-3
CCCCNC(=O)c1nc(C2CCN(S(=O)(=O)c3ccccc3C(F)(F)F)CC2)oc1-c1ccccc1,2,4,nt,nt,nt,nt,nt,nt
Cc1ccc(C)c(S(=O)(=O)N2CCN(C(=O)c3cnccn3)CC2)c1,4,4,-3,13,-2,nt,nt,nt
Cc1ccc(OCC(=O)N2CCN(C(=O)Cc3ccccc3)CC2)cc1,58*,1,-26,7,-1,49,-1,-4
CCn1c(SCC(=O)NCCc2ccc(Cl)cc2)nnc1-c1cccs1,64*,8,-4,13,-4,34,-1,-15
COc1cccc(N/C(N)=N/c2nc(C(F)(F)F)cc(=O)[nH]2)c1,2,-5,2,22,-2,nt,nt,nt
COCCOC(=O)c1c(NC(=O)CNC2CCCc3ccccc32)sc(C(N)=O)c1C (stereo not drawn),82*,5,10,-25,-1,42,-2,-6
O=C(NC(=S)Nc1ccccc1)c1csnn1,0,18,31,21,-5,nt,nt,nt
COc1ccccc1N1CCN(C(=O)c2cc(-c3ccc(Cl)cc3)on2)CC1,58*,8,0,-15,-3,41,0,4
COc1cccc(CN2CCN(C(=O)c3ccc(-c4ccccc4)cc3)CC2)c1OC,65*,-2,8,0,-4,44,0,10
COc1ccc(C2c3ccc(O)cc3Oc3ncn4nc(-c5ccccn5)nc4c32)cc1 (stereo not drawn),47*,-9,9,25,-4,18,0,6
OC[C@@H]1CN(Cc2ccccc2)C[C@H](n2cnc3c(NC4CC4)ncnc32)O1,24,6,nt,nt,nt,nt,nt,nt
N#C/C(=C\c1ccccc1)C(=O)Nc1cc(S(=O)(=O)N2CCOCC2)ccc1N1CCCC1,75*,0,20,4,7,66*,-1,-13
CCCCN(C)C(=O)c1sc(=O)n(Cc2ccccc2C#N)c1C,2,8,nt,nt,nt,nt,nt,nt
CC(=O)c1ccc(N2CCN(C(=O)COc3ccc4ccccc4c3)CC2)cc1,8,5,nt,nt,nt,nt,nt,nt
O=C(c1ccc(Cl)cc1)c1c[nH]c(C(=O)C(Cl)(Cl)Cl)c1,42*,-4,25,25,-4,47,3,0
SMILES,EBI2 block,CXCR6 block,CCR6 antag,APJ antagonist,APJ ag,EBI2 conf,EBI2 agonist,bGal cs
CCOc1ccc(NC(=O)N2CCC(c3ccc(C)cc3)C2)cc1 (stereo not drawn),81*,-4,11,32,-2,55*,0,3
OC[C@@H]1CN(Cc2cccc(C(F)(F)F)c2)C[C@H](n2cnc3c(NC4CC4)ncnc32)O1,65*,-4,nt,nt,nt,62*,3,9
O=C(CN1CCN(S(=O)(=O)c2ccc(Br)cc2)CC1)N/N=C/c1ccc(Br)s1,65*,-4,9,-3,0,44,-1,-10
CC(C)(C)CC(C)(C)NC(=O)CSCC(=O)Nc1ccc2ccccc2c1,71*,-2,14,-12,3,47,-1,-6
C[C@@H](C(=O)Nc1ccc2ccccc2c1)[C@@H]1C[C@@]1(C)[C@@H](NC(=O)c1cnccn1)c1ccccc1,75*,7,17,9,-6,42,-2,-13
Nc1c(C(=O)c2ccccc2)sc(Nc2ccccc2)c1S(=O)(=O)c1ccccc1,46*,20,32,-12,-3,50*,4,3
O=C(COc1ccc(Cl)cc1)N1CCN(S(=O)(=O)c2ccccc2)CC1,87*,-2,5,-9,3,68*,-1,-15
O=C(NC(=S)Nc1ccc(N2CCOCC2)cc1)c1ccc(Cl)cc1,6,-2,-4,-4,3,nt,nt,nt
COC(=O)C[C@@H]1OC[C@H](Cc2ccccc2)N1S(=O)(=O)c1ccc(C)cc1,3,nt,nt,nt,nt,nt,nt,nt
O=C(Nc1ccc2c(c1)OCO2)N1CCN(S(=O)(=O)c2ccc(Cl)cc2)CC1,48*,-9,-7,-2,-4,27,-1,-13
Cn1c(=NC(=O)C2CCN(S(=O)(=O)c3cccs3)CC2)sc2ccccc21,57*,6,7,5,0,26,-1,-15
O=c1[nH][nH]c2c1[C@H](c1ccc(F)cc1)O[C@H](CCc1ccccc1)C2,-1,-3,nt,nt,nt,nt,nt,nt
O=C(NCc1ccccc1)C(C1CC1)n1c(-c2cccs2)nc2ccccc21 (stereo not drawn),-4,nt,nt,nt,nt,nt,nt,nt
O=C(c1ccc(-n2cccc2)cc1)N1CCN(Cc2ccccc2)CC1,84*,-2,6,6,-1,73*,-1,-13
CCOc1ccc(C2NC(=O)NC(C)=C2C(=O)OCc2ccccc2)cc1 (stereo not drawn),2,4,-1,9,-1,nt,nt,nt
CCOc1ccccc1N(C(=O)c1snc(C(N)=O)c1N)C(C(=O)NC1CCCC1)c1ccco1 (stereo not drawn),7,7,9,13,-1,nt,nt,nt
Cc1ccc(CNC(=O)N2CCN(S(=O)(=O)c3ccccc3)CC2)cc1,56*,6,14,-16,-3,49,3,-3
